{"source": "PubChem BioAssay AID463209", "about": "(The Scripps Research Institute Molecular Screening Center, 2010)", "note": "Active and inactive are the calls of the source.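 How the source made its calls: active means parasite growth inhibition of at least 50% in red blood cells; inactive means the rest.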"}
{"test_system": "P. falciparum 3D7 in RBCs, 3H-hypoxanthine incorporation, 48 h", "assay": "blood-stage malaria parasite growth inhibition – cell-based, radiolabel readout, RBCs, P. falciparum M1AAP inhibitor project, late-stage follow-up (AID 463209)", "conditions": "at 10 µM; active compounds read high", "how_it_was_run": "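System: Plasmodium falciparum clone 3D7 in human red blood cells; Medium: hypoxanthine-free RPMI medium with 10% serum; Compound dosing: 10 µM single dose; Incubation: 48 h compound exposure at 37 °C, 5% O2/5% CO2/90% N2; Detection: 3H beta counting after harvest; Controls: uninfected RBC background wells and DMSO-treated infected wells; Repeats: 6–9 replicates.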"}
{"smiles": "CC(=O)N1N=C(c2c(O)n(C)c(=O)n(C)c2=O)CC1c1ccccc1", "note": "(stereo not drawn)", "inhibition": "2% (inactive)"}
{"smiles": "COc1ccc(OC)c(/C=C2\\SC(=S)N(C(C(=O)O)c3ccccc3)C2=O)c1", "note": "(stereo not drawn)", "inhibition": "3% (inactive)"}
{"smiles": "O=C1N=c2ccccc2=C1c1sc(=S)n(NC(=O)c2cccc(O)c2)c1O", "inhibition": "0% (inactive)"}
{"smiles": "O=C(O)CCC(=O)N1N=C(c2c(-c3ccccc3)c3cc(Cl)ccc3[nH]c2=O)CC1c1cccs1", "note": "(stereo not drawn)", "inhibition": "0% (inactive)"}
{"smiles": "O=C(NCc1cccc(F)c1)C1CCN(S(=O)(=O)Cc2ccccc2)CC1", "inhibition": "15% (inactive)"}
{"smiles": "O=C(Nn1c(C2CCC2)nc2ccccc2c1=O)c1cccs1", "inhibition": "8% (inactive)"}
{"smiles": "COc1ccc(C2CC(c3c(-c4ccccc4)c4cc(Cl)ccc4[nH]c3=O)=NN2C(=O)CCC(=O)O)cc1", "note": "(stereo not drawn)", "inhibition": "0% (inactive)"}
{"smiles": "O=C1/C(=C/c2cccs2)SC(=S)N1NS(=O)(=O)c1ccccc1", "inhibition": "1% (inactive)"}
{"smiles": "O=C(NCc1ccco1)C1CCCN(S(=O)(=O)c2cccc3nonc23)C1", "note": "(stereo not drawn)", "inhibition": "0% (inactive)"}
{"smiles": "O=C(O)CCC(=O)N1N=C(c2c(-c3ccccc3)c3cc(Cl)ccc3[nH]c2=O)CC1c1ccco1", "note": "(stereo not drawn)", "inhibition": "0% (inactive)"}
{"smiles": "O=C1N=c2ccccc2=C1c1sc(=S)n(NC(=O)c2ccccc2)c1O", "inhibition": "6% (inactive)"}
{"smiles": "O=C(NCCC1=CCCCC1)C1CCN(S(=O)(=O)c2ccc(Br)s2)CC1", "inhibition": "0% (inactive)"}
{"smiles": "COc1ccccc1-c1nc2ccccc2c(=O)n1NC(=O)c1cccs1", "inhibition": "4% (inactive)"}
